Source: PubChem BioAssay (Johns Hopkins Ion Channel Center)
Only some compounds are listed: those with a hit (about 2.3% of all), similar ones and a draw of the others.
TRPC4 block – TRPC4 (mouse) channel inhibition | HEK293 TRPC4beta/mu-opioid, DAMGO-evoked Fluo4 calcium flux; hits give low values | Q9QUQ5 | B-score at 10 µM | 0.39% of 300,000 active;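 active = B-score over 3 SD under the library average, no early fluorescence shift, positive overall ratio signal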
Target sequence (Q9QUQ5 whole entry, looked up): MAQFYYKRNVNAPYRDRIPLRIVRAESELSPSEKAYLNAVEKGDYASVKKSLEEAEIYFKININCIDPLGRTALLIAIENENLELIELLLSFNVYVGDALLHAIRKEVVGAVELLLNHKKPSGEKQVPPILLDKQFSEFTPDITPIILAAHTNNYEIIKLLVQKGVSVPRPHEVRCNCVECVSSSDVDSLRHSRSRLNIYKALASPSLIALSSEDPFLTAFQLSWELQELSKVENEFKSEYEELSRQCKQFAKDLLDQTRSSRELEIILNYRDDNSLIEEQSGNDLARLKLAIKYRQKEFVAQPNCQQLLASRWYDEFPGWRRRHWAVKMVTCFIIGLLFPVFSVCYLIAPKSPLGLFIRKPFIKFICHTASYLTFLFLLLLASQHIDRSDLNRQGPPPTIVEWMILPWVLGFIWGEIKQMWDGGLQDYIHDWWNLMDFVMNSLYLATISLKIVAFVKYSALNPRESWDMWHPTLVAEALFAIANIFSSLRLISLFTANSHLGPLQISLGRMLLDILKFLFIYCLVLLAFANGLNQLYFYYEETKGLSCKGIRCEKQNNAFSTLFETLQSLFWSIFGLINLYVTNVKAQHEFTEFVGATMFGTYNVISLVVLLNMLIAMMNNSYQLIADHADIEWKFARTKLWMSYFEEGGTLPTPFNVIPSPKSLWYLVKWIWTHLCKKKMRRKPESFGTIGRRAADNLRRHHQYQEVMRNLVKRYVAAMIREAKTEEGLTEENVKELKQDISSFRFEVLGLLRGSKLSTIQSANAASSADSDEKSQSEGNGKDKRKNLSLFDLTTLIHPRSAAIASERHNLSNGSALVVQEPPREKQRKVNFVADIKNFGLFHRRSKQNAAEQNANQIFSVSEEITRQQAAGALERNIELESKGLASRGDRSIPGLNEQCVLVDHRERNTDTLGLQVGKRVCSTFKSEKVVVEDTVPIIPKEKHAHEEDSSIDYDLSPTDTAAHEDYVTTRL
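Test system – stable TRPC4beta/mu-opioid receptor HEK293 cells · Probe or stimulus – DAMGO, a submaximal dose followed by a maximal one · Dosing – one concentration per compound · Signal – Fluo4 calcium fluorescence by kinetic imaging, 5 s 1 Hz baseline · Evaluation – per-well B score of integrated baseline-normalized Fluo4 ratio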
TRPC4 potent – TRPC4 (mouse) allosteric potentiation; 0.42% of 310,000 active; Q9QUQ5; HEK293 TRPC4beta/mu-opioid, DAMGO EC20, Fluo-4 Ca2+ flux; hits give high values; AID 2227; B-score at 10 µM;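 active = B-score of calcium response area above 5 SD of library B-scores, with initial fluorescence ratio within 5 SD of library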
TRPC4 agonist – TRPC4 (mouse) channel activation | Q9QUQ5 | HEK293 TRPC4beta/mu-opioid, Fluo4 calcium fluorescence; hits give high values | B-score at 10 µM | 0.49% of 310,000 active;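 active = B-score above 5 SD of library B-scores, and initial fluorescence ratio not above library mean plus 5 SD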;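 also: positive B-score marks a calcium rise read as TRPC4 activation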
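Incubation: 45 min room-temperature Fluo4 loading, 110 s read / System: HEK293 cells stably co-expressing mouse TRPC4beta and mu-opioid receptor / Signal: Fluo4 fluorescence, kinetic / Control set: buffer (low) and maximal DAMGO (high) / Measure: integrated baseline-normalised fluorescence ratio, converted to per-well B score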
TRPC6 inhibitor – blocks the mouse TRPC6 cation channel; 1.1% of 310,000 active; HEK293-TRPC6, membrane potential dye, ACh-evoked depolarization; hits give low values; Q61143; B-score at 10 µM;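 active = B-score under library mean minus 3 SD, initial fluorescence not abnormally high, positive integrated signal ratio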;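 also: B-score derived from integrated fluorescence ratio over the kinetic read; more negative B-score means stronger inhibition of depolarization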
TRPC6 act – activators of mouse TRPC6 channel. 0.13% of 310,000 active. AID 2550. Q61143. HEK293-TRPC6 membrane potential dye fluorescence; hits give high values. B-score at 10 µM;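 active = B-score of the integrated fluorescence ratio above library mean plus 3 SD, and starting fluorescence ratio within library mean plus 5 SD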;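 also: higher score means more depolarization so channel activation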
TRPC4 sel inh 2 – second check of whether TRPC6 inhibitors also affect mouse TRPC4. shares compounds with TRPC6 inhibitor. HEK293 TRPC4/MOR, membrane potential dye fluorescence; channel activated by saturating DAMGO dose. inhibition, % at 10 µM. 42% of 920 active. AID 2776;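 active = compounds whose fluorescence signal differed from control wells by over 3 SD, either direction, in both duplicate plates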
TRPC4 spec – mouse TRPC4 off-target activity of TRPC6 inhibitors | shares compounds with TRPC6 inhibitor | HEK293 TRPC4/mu-opioid, membrane potential fluorescence | activity change, negative = inhibition, % at 10 µM | 61% of 920 active | AID 2777;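 active = rise or fall in signal beyond 3 SD of buffer-only wells in both replicate plates, either sign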;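 also: integrated kinetic ratio of fluorescence range over baseline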
HEK293 MPD ctr 2-1 – parental HEK293 nonspecific activity of TRPC6 inhibitors, second screen | shares compounds with TRPC6 inhibitor | AID 2779 | parental HEK293 membrane potential dye fluorescence; maximal acetylcholine challenge after compound addition | 31% of 920 active | signal change vs control, % at 10 µM;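 active = membrane potential signal moving either way by over 3 SD of the maximum-effect control, in both duplicate plates, meaning non-specific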
HEK293 MPD ctr-1 – checks TRPC6 inhibitor effects in parental HEK293 cells; membrane potential signal change, % at 10 µM; shares compounds with TRPC6 inhibitor; parental HEK293 membrane potential dye fluorescence; 60% of 920 active;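 active = membrane potential signal shifting up or down by more than 3 SD of buffer-only wells, on both duplicate plates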
HEK293 MPD ctr-2 – checks TRPC6 modulator effects in parental HEK293 cells; membrane potential dye fluorescence; membrane potential signal change, % at 10 µM; shares compounds with TRPC6 inhibitor; 51% of 2,400 active; AID 488924;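 active = membrane potential signal moves up or down beyond 5 SD from buffer-only wells, on both duplicate plates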
HEK293 MPD ctr 2-2 – second check of TRPC6 modulator effects in parental HEK293 cells; inhibition, % at 10 µM; shares compounds with TRPC6 inhibitor; membrane potential dye fluorescence; after compound, maximal acetylcholine stimulation; 14% of 2,400 active;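 active = membrane potential signal drops by more than 5 SD from the mean control signal, in both duplicate plates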
TRPC4 ctr mod – selectivity of TRPC6 modulators against mouse TRPC4 | 69% of 2,400 active | HEK293 TRPC4/mu-opioid, membrane potential fluorescence | shares compounds with TRPC6 inhibitor | percent change from control (negative = decrease, positive = increase), % at 10 µM;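 active = membrane potential signal moved up or down beyond 5 SD of buffer control wells, in both duplicate plates, actives on both sides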
TRPC4/MOR inh 2 – mouse TRPC4 off-target activity of TRPC6 modulators, second screen; shares compounds with TRPC6 inhibitor; HEK293 TRPC4/mu-opioid, membrane potential dye fluorescence; stimulated with maximal-effect DAMGO; inhibition, % at 10 µM; 55% of 2,400 active; AID 488928;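 active = drop in membrane potential signal beyond 5 SD of the control wells in both duplicate plates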;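 also: TRPC4 counter screen for TRPC6 hits run under conditions tuned for TRPC6 not TRPC4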
TRPC6 block conf – confirmation of mouse TRPC6 inhibitors; AID 488960; 43% of 3,300 active; HEK293-TRPC6, membrane potential dye, ACh-evoked depolarization; inhibition, % at 10 µM; shares compounds with TRPC6 inhibitor;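 active = fluorescence ratio falls more than 5 SD below the full-stimulation control mean, in both duplicate runs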;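 also: integrated fluorescence ratio of peak minus minimum over baseline after agonist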
TRPC6 act confirm – confirmation of mouse TRPC6 activators; shares compounds with TRPC6 inhibitor; HEK293-TRPC6 membrane potential dye fluorescence, FDSS; activation, % at 10 µM; 11% of 2,800 active;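 active = ratio signal rise beyond 5 SD above unstimulated control wells' mean, seen in both duplicate runs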
Numbers stand for hits; i = inactive; nt = no result shown.

SMILES	TRPC4 block	TRPC4 potent	TRPC4 agonist	TRPC6 inhibitor	TRPC6 act	HEK293 MPD ctr-2	HEK293 MPD ctr 2-2	TRPC4 ctr mod	TRPC4/MOR inh 2	TRPC6 block conf	TRPC6 act confirm	others
CC1CCCC(C)N1c1ccc(S(=O)(=O)N2CCOCC2)cc1Cl (stereo not drawn)	i	i	i	i	i	nt	nt	nt	nt	nt	nt
O=C(O)c1ccc(N=N/C(=N\Nc2ccc(C(=O)O)cc2)c2ccccc2)cc1	i	i	i	i	i	nt	nt	nt	nt	nt	nt
CC(=O)c1cc(F)c(N2CCN(C(=O)COc3ccc(F)cc3)CC2)cc1C	i	i	i	-5.7	i	i	i	10%	i	i	i
FC(F)(F)c1ccc2c(c1)n(Cc1ccccc1)c1[n+]2CCCCC1	i	i	i	-5.1	i	i	i	i	i	i	i
CCOC(=O)c1c(C)n(-c2ccccc2)c2ccc(OCCN(C)C)cc12	i	i	i	i	i	nt	nt	nt	nt	nt	nt
O=c1cc(CN2CC(O)Cc3ccc4ccccc4c32)nc2sccn12 (stereo not drawn)	i	i	i	i	i	nt	nt	nt	nt	nt	nt
CN1C(=O)C(N=Nc2ccccc2C(=O)O)N(C)C1=S (stereo not drawn)	i	i	i	i	20	438%	i	80%	i	i	198%
Cc1cc(-c2ccc(C)c(S(=O)(=O)N3CCN(c4ccc([N+](=O)[O-])cc4)CC3)c2)on1	i	i	i	i	i	nt	nt	nt	nt	nt	nt
Cc1ccc2ncnc(NCCCN3CCOCC3)c2c1	i	i	i	i	i	nt	nt	nt	nt	nt	nt
CCOC(=O)c1c(NC(C)=O)sc2c1CCN(Cc1ccccc1)C2	i	i	i	-5.3	i	-198%	i	-34%	39%	i	i
COc1ccc(-c2csc(N(CCCN(C)C)C(=O)c3cc(OC)c(OC)c(OC)c3)n2)cc1	i	i	i	-5.68	i	i	i	i	66.5%	i	i
CCOC(=O)c1cc2cc([N+](=O)[O-])ccc2oc1=O	i	i	i	i	i	nt	nt	nt	nt	nt	nt
COc1ccc(NC(=O)COc2ccccc2C(=O)NCC(c2ccccc2)N(C)C)cc1Cl (stereo not drawn)	i	i	45	-5.3	i	i	i	i	86%	48%	i
CCOC(=O)C1(Cc2cccc(Cl)c2)CCCN(C(=O)CCSC)C1 (stereo not drawn)	i	i	i	-5.3	i	152%	i	36%	i	54%	nt
CCOC(=O)C1(CCOc2ccccc2)CCN(Cc2ccc(O)c(OCC)c2)CC1	i	i	i	i	i	nt	nt	nt	nt	nt	nt
COc1ccccc1OCc1nnc(SCC(=O)Nc2nnc(C3CC3)s2)n1C	i	i	i	i	i	nt	nt	nt	nt	nt	nt
CC(C)Cc1ccc(C2=CSC3=NCCN23)cc1	i	i	i	-5.8	i	94%	i	i	55%	48%	nt
OCCNc1nc(Nc2ccccc2)nc2ccccc12	i	i	i	-9.6	i	nt	nt	nt	nt	69%	i	TRPC4 sel inh 2=32%;TRPC4 spec=-22%;HEK293 MPD ctr 2-1=i;HEK293 MPD ctr-1=-224%
Cc1nn(C)c(C(=O)N/N=C/c2ccc(C(F)(F)F)cc2)c1[N+](=O)[O-]	i	i	i	-5.78	i	i	i	-13.5%	i	i	i
Cc1ccc(NC(=O)CSc2nnc(-c3ccccn3)n2N)c(Br)c1	i	i	i	i	i	nt	nt	nt	nt	nt	nt
Cc1ccc(N2CC(NC(=O)C(=O)c3c[nH]c4ccccc34)CC2=O)cc1C (stereo not drawn)	i	i	i	i	i	nt	nt	nt	nt	nt	nt
CC1=C/C(=C\C=C(C#N)C#N)N(C)c2ccccc21	i	i	i	i	i	nt	nt	nt	nt	nt	nt
CCOc1ccc(CNc2ccc3c(c2)ncn3C(C)(C)C)cc1	i	i	i	-8.5	i	nt	nt	nt	nt	66%	i	TRPC4 sel inh 2=i;TRPC4 spec=i;HEK293 MPD ctr 2-1=i;HEK293 MPD ctr-1=i
Cn1/c(=N\NC(=O)c2ccccc2Cl)sc2ccccc21	i	i	i	i	i	nt	nt	nt	nt	nt	nt
NCCNC[C@@H]1COC2(CCCCCCCCCCC2)O1	i	i	i	-6.9	i	nt	nt	nt	nt	62%	i	TRPC4 sel inh 2=33%;TRPC4 spec=1.8%;HEK293 MPD ctr 2-1=i;HEK293 MPD ctr-1=7.8%
SMILES	TRPC4 block	TRPC4 potent	TRPC4 agonist	TRPC6 inhibitor	TRPC6 act	HEK293 MPD ctr-2	HEK293 MPD ctr 2-2	TRPC4 ctr mod	TRPC4/MOR inh 2	TRPC6 block conf	TRPC6 act confirm	others
CCOC(=O)c1c(N)c2cc([N+](=O)[O-])ccc2n1C	i	i	i	i	i	nt	nt	nt	nt	nt	nt
COc1ccc(NC(=O)Nc2c(C)n(C)n(-c3ccccc3)c2=O)c(OC)c1	i	i	i	-5	i	i	i	i	i	i	i
CC1CCC(NC(=O)C2CC(=O)N(c3ccc(Cl)cc3)C2)CC1 (stereo not drawn)	i	i	i	i	i	nt	nt	nt	nt	nt	nt
CCN(C(=O)C(=O)c1c[nH]c2ccccc12)c1ccccc1	i	i	i	i	i	nt	nt	nt	nt	nt	nt
CC1=C(C(=O)Nc2ccccc2)C(c2cccnc2)n2ncnc2N1 (stereo not drawn)	i	i	i	i	i	nt	nt	nt	nt	nt	nt
Fc1cccc(Cc2noc(CN3CCCN(C4Cc5ccccc5C4)CC3)n2)c1	i	i	i	-5.1	i	202%	i	28%	70%	46%	nt
CCN1CCN(CCCNC(=O)c2ccc3c(c2)N(Cc2ccc(C)cc2)CCS3)CC1	i	i	i	-5.2	i	i	i	i	74%	57%	i
COc1ccc(N(CC(=O)NCc2ccco2)C(=O)CCC(=O)Nc2ccccn2)cc1	i	i	i	i	i	nt	nt	nt	nt	nt	nt
CCCCn1c(NCc2ccccc2O)nc2ccccc21	i	i	i	i	i	nt	nt	nt	nt	nt	nt
